# Sampled rows, rich in hits. Any-hit rate of the full collection: about 2.5%.
# PAX8 inh HTS: inhibitors of PAX8 transcriptional activity in RMG-I cells. inhibition, % at 12.6 µM. 1.2% of 360,000 active. RMG-I TPO-luciferase reporter, SteadyGlo, 24 h;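 active = mean replicate inhibition at least 60% with every replicate also reaching 60%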;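 note: luciferase light reporting Pax8 driven TPO promoter activity; plate controls were median of neutral control wells for no effect and mitoxantrone controls for full effect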
# AF4-AF9 inh: inhibitors of human MLL-AF4/AF9 interaction; 0.47% of 350,000 active; AlphaScreen, biotin-AF4 peptide binding to FLAG-AF9; P42568; inhibition, % at 10 µM;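 active = every replicate reaching a set inhibition limit, whatever the replicate mean, cut at about 25% in these data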;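 note: 0% = plate neutral control median and 100% = total signal loss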
# Target sequence (P42568 whole entry, looked up): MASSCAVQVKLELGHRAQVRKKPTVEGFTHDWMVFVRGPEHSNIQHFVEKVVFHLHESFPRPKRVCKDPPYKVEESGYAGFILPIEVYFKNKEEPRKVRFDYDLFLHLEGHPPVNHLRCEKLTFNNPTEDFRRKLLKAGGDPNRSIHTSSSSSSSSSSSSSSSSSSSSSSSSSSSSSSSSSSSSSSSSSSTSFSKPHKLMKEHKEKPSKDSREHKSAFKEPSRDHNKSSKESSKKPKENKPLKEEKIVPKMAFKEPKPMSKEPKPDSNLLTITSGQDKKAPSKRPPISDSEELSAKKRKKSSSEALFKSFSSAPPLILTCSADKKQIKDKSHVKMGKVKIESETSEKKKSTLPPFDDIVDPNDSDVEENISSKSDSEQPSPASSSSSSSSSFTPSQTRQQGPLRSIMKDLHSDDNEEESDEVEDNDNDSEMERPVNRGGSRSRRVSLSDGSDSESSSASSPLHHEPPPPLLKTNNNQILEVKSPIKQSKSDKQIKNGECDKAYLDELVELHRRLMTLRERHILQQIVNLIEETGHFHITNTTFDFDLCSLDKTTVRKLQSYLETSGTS
# Glyco luc inh: blocks N-linked glycosylation in D54 reporter cells. 0.23% of 360,000 active. D54 ERlucT glycosylation luciferase reporter, 24 h; percent of 100 nM tunicamycin response. reporter increase, % at 12.5 µM;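 active = mean luciferase reporter signal, scaled so untreated is 0 and the glycosylation-blocking control 100, at or above a set limit in every replicate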;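 note: luciferase carries N-glycosylation sites so blocking glycosylation raises the light; 0% = median of neutral control wells and 100% = median of 100 nM tunicamycin wells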
# EWS-Fli block: inhibitors of EWS/Fli oncoprotein transcriptional activity. A673 NR0B1-luciferase reporter, viability-normalised. inhibition, % at 12.6 µM. 0.67% of 350,000 active. AID 651661;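 active = mean inhibition of at least 50% after viability correction, with every replicate also passing that limit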;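 note: firefly luciferase signal divided by Alamar Blue viability fluorescence both relative to DMSO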
# Env fusion inh: inhibitors of HIV Env-mediated cell fusion | HeLa-JRFL Env/CEM21 cell fusion, luciferase | inhibition, % at 12.3 µM | AID 651610 | 1.1% of 360,000 active;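 active = mean replicate inhibition score of at least 50 and every replicate individually at or above 50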;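 note: 0% = plate neutral controls and 100% = maraviroc near 300 nM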
# FN deposition inh: fibronectin deposition inhibition; AH1F fibroblasts, Alexa488-fibronectin deposition fluorescence, overnight; inhibition, % at 12.6 µM; 0.086% of 350,000 active; AID 743247;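 active = mean inhibition across replicates of 30% or more, regardless of how many single replicates reach that level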;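 note: positive control wells lacked labelled fibronectin entirely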
#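 Material – AH1F fibroblast monolayer, labelled fibronectin deposition · Reagent – labelled fibronectin 24 nM · Timing – 1 h adhesion, overnight exposure · Measured by – fluorescence at 485 nm excitation, 525 nm emission · Read-out – inhibition of fibronectin deposition signal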
# DNA binder FP: small molecule DNA binding by fluorescence polarization; salmon sperm DNA acridine orange fluorescence polarization; shares compounds with EWS-Fli block; AID 720586; 2% of 640 active; AC35, µM (doses to about 68 µM), inactives show at the top dose activity change, negative = DNA binding;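 active = fitted curve reaches a 35% signal fall AC35 below twice the sample's top valid tested dose, actives reach about 48 µM in these data; inactive = the rest, including activity in the rising direction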;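 note: lower polarization ratio signals compound binding to DNA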
# The depositor's hits bear a star; i = inactive; ? = inconclusive; / = no result shown; [ ] = remark or other dose.
SMILES,PAX8 inh HTS,AF4-AF9 inh,Glyco luc inh,EWS-Fli block,Env fusion inh,FN deposition inh,DNA binder FP
O=C(O)CSc1ncnc2nc[nH]c12,/,/,1.8,/,-57.0,/,/
CCOC(=O)Cc1ccc(NC(=O)c2ccccc2Br)cc1,-36.4,-1.0,0.1,51.6*,-11.7,9.5,-0.9%
Cc1nn(Cc2ccccc2Cl)c2sc(C(=O)Nc3ccccc3N3CCOCC3)cc12,42.9,-0.8,-5.8,50.2*,16.8,8.6,-11.8%
CO[C@H]1CN(C)C(=O)c2ccc(NC(C)=O)cc2OC[C@@H](C)N(C(=O)C2CC2)C[C@H]1C,7.3,-1.7,/,-5.0,/,-3.5,/
CCOc1cc2[nH]c(=S)n(Cc3ccc(C(=O)NCCN(CC)CC)cc3)c(=O)c2cc1OCC,-33.3,-0.7,-6.0,57.7*,-1.7,4.7,2.7%
C[C@H]1CN([C@@H](C)CO)C(=O)c2cccc(NC(=O)c3ccc(-c4nccs4)cc3)c2O[C@@H]1CN(C)Cc1ccc(C(=O)Nc2ccccc2N)cc1,/,0.6,/,51.9*,-30.9[16.7 µM],/,7.4%
CO[C@H]1CN(C)C(=O)c2cc(NC(=O)C3CC3)ccc2OC[C@@H](C)N(C(=O)CN(C)C)C[C@H]1C,/,1.1,/,11.2,/,-3.1,/
CCCN1/C(=C2/SC(=S)N(CC)C2=O)C=Cc2ccccc21,7.6,/,-2.6,/,-425.7,11.5,/
CO[C@H]1CN(C)C(=O)c2ccc(NC(=O)c3cnccn3)cc2OC[C@@H](C)N(C(C)=O)C[C@@H]1C,/,-1.2,/,-1.1,/,-4.8,/
Cc1cc(O)c(Sc2ncn[nH]2)cc1NS(=O)(=O)c1ccc(Cl)cc1,6.7,0.3,-0.1,2.9,/,12.0,/
CS(=O)(=O)N1Cc2cc(C(=O)NCC3CCCCC3)nc(-c3cccc(-c4cccnc4)c3)c2[C@@H]1CCO,/,6.8,/,22.1,/,-3.8,/
CN(C)C(=O)c1ccc(-c2ccccc2[C@@H]2[C@@H](CO)N(C(=O)C3CC3)[C@H]2C#N)cc1,/,-2.3,/,60.6*,/,-3.6,-3.6%
NCC[C@@H]1CC[C@H](NC(=O)C2CCCC2)[C@H](CO)O1,9.4,-0.8,/,-2.5,-1.4[16.7 µM],/,/
COc1ccc(C(C)(O)c2nc(-c3cccc(F)c3)cs2)cc1 (stereo not drawn),17.9,-3.6,18.0,52.6*,5.2,9.9,1.7%
CC(=O)N1CCCC(c2cc(C(=O)Nc3ccccc3)no2)C1 (stereo not drawn),?,-1.2,-18.1,74.9*,42.4,3.3,-1.8%
CCOC(=O)c1c(-c2ccccc2)csc1NC(=O)CCN1C(=O)c2ccccc2C1=O,4.7,-1.4,3.1,-19.5,-22.9,-0.1,/
COc1ccc(C(=O)CN2C(=O)c3ccccc3S2(=O)=O)cc1,92.7*,/,-21.8,87.5*,72.4*,7.1,5.7%
N#C[C@H]1[C@H](c2ccc(-c3ccccc3F)cc2)[C@@H](CO)N1C(=O)c1ccccn1,-6.6,-0.8,/,57.0*,8.1[16.7 µM],-22.0,-11.5%
N#C[C@@H]1[C@H](c2ccc(C#Cc3ccc(F)cc3)cc2)[C@@H](CO)N1C(=O)Nc1ccc(F)cc1,102.9*,-0.6,/,75.3*,22.9[16.7 µM],3.2,1.0%
C[C@H]1c2cccc(O)c2C(O)=C2C(=O)[C@]3(O)C(O)=C(C(N)=O)C(=O)[C@@H](N(C)C)C3[C@@H](O)C21 (stereo partly drawn),20.4,6.7,-2.3,-7.0,-10.6,-11.9,/
O=C(N/N=C/c1ccc[nH]1)c1cc(-c2ccc(Cl)cc2)nc2ccccc12,8.7,11.6,-2.2,54.3*,-4.8,0.1,-6.2%
C[C@@H]1CN([C@@H](C)CO)C(=O)c2cccc(NC(=O)Nc3cccc4ccccc34)c2O[C@@H]1CN(C)Cc1ccc(C(=O)Nc2ccccc2N)cc1,39.8,0.9,/,54.0*,/,-12.7,1.7%
O=C(C[C@H]1CC[C@@H](NC(=O)Nc2ccc3c(c2)OCO3)[C@H](CO)O1)NCCCN1CCOCC1,/,1.5,/,/,/,1.9,/
CC(C)NC(=O)Nc1ccc2c(c1)C(=O)N([C@H](C)CO)C[C@@H](C)[C@@H](CN(C)C(=O)C1CCCCC1)OCCCC[C@@H](C)O2,3.0,/,/,0.9,42.1[16.7 µM],/,/
C[C@H]1CN([C@@H](C)CO)C(=O)c2cc(C3=CCCCC3)cnc2O[C@@H]1CN(C)Cc1ccccn1,/,-5.3,/,20.7,2.8[16.7 µM],-4.7,/
